ChEMBL document CHEMBL1949589, “Hydrophilic pyrazine dyes as exogenous fluorescent tracer agents for real-time point-of-care measurement of glomerular filtration rate” (J Med Chem, 2011)

Key:
[1] = Plasma protein binding in rat at 20 uM after 1 hr by HPLC analysis; type: ADME, cell-free; details: read-out: PPB (converted)
In short: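 20 μM compound in rat plasma, 37 °C for 1 h. Free fraction separated by 30 kDa MWCO centrifugal ultrafiltration and quantified by HPLC with fluorescence detection against external calibration standards.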

[2] = Drug excretion in Sprague-Dawley rat urine after 6 hrs; type: ADME
In short: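 Test agent (1 mL, 2 mM in PBS) given by tail vein to conscious restrained rats in metabolic cages, urine collected at 2, 4 and 6 h with cage washes; or to rats anesthetized with Inactin 100 mg/kg ip, tracheotomized, kept on 37 °C pad, with bladder urine drawn at 6 h. Urine level by HPLC with fluorescence detection against external standards; %ID from mass balance; mean ± SEM, n=3-6.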

[3] = Stability of the compound assessed as drug degradation by HPLC analysis; type: physicochemical
[4] = Terminal half life in Sprague-Dawley rat plasma […]; type: ADME, organism-based; details: read-out: beta t1/2
In short: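 Male Sprague Dawley rats (330-380 g), Inactin ip, tracheotomized, with femoral vein dosing and femoral artery sampling catheters. Dose was 1 mL of 2 mM agent; about 200 μL blood taken at 0-120 min (10 points). Plasma measured by HPLC with fluorescence detection against external standards. Terminal-phase half-life from two-compartment modeling; mean ± SEM, n=4-8.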

Rattus norvegicus = assay: Plasma clearance in Sprague-Dawley rat in presence of 70 mg/kg probenecid administered 10 mins prior to compound treatment; details: in vivo
Mus musculus = organism: Mus musculus; assay: Drug uptake in mouse bladder at 300 uL after 60 mins by real-time fluorescence analysis; details: in vivo, 1 h

SMILES	fraction unbound at 1 h, 20 µM [1]	urinary excretion (% of injected dose) at 6 h [2]	Stability [3]	half-life [4]	CL (Rattus norvegicus)	Drug uptake (Mus musculus)
Nc1nc(C(=O)NCCO)c(N)nc1C(=O)NCCO	0.88					
Nc1nc(C(=O)NCC(O)CO)c(N)nc1C(=O)NCC(O)CO (stereo not given)	0.98	61 % ID				
Nc1nc(C(=O)N[C@@H](CO)C(=O)O)c(N)nc1C(=O)N[C@@H](CO)C(=O)O	1	82 % ID	Stable	36 min	Not Active	
Nc1nc(C(=O)N[C@H](CC(=O)O)C(=O)O)c(N)nc1C(=O)N[C@H](CC(=O)O)C(=O)O	1	61 % ID				
CCCNc1nc(C(=O)N[C@H](CO)C(=O)O)c(NCCC)nc1C(=O)N[C@H](CO)C(=O)O	0.26					
NC(=O)c1nc(NC[C@H](O)CO)c(C(N)=O)nc1NC[C@H](O)CO	0.85	25 % ID				
O=C(NCC(O)CO)c1nc(NC[C@H](O)CO)c(C(=O)NCC(O)CO)nc1NC[C@H](O)CO (stereo not given in full)	0.94	88 % ID	Stable	19 min	Active	Active
O=C(NCC(O)CO)c1nc(NC[C@@H](O)CO)c(C(=O)NCC(O)CO)nc1NC[C@@H](O)CO (stereo not given in full)	0.96	87 % ID				
O=C(N[C@H](CO)C(=O)O)c1nc(NC[C@H](O)CO)c(C(=O)N[C@H](CO)C(=O)O)nc1NC[C@H](O)CO	1	85 % ID	Stable	20 min	Active	
CNC(=O)c1c(I)c(NC(C)=O)c(I)c(C(=O)O)c1I [IOTHALAMIC ACID]	0.9	80 % ID		32 min	Active	
Nc1nc(C(=O)N[C@H](CO)C(=O)O)c(N)nc1C(=O)N[C@H](CO)C(=O)O [RELMAPIRAZIN]	1	90 % ID	Stable	29 min	Active	
